Results published in publication PMC6447450 (Structure (London, England : 1993), 2019).
“Also recorded” adds a separate entry of the source.

Tests used:
[1] = test system: Bfl-1, Mcl-1, Bcl-xL, Bcl-w, and Bcl-2; assay: Yeast-surface display FACS binding to five Bcl-2 family paralogs; set-up: species or system human; conditions: for selectivity of Mcl-1 binders among Bcl-2 family paralogs (in words): Mcl-1 versus Bfl-1, Bcl-xL
Procedure, shortened: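 Myc-tagged human Mcl-1 (172-327), Bfl-1 (1-151), Bcl-2 (1-217), Bcl-w (1-164) and Bcl-xL (1-209) tested at 1000, 100, 10 and 1 nM on peptide-displaying yeast induced in galactose medium for 20-24 hr at 30 °C. Display detected with anti-HA and bound target with anti-c-myc (15 min, 4 °C), then APC anti-mouse and PE anti-rabbit (15 min, 4 °C, dark). Read-out: FACS median binding signal of expression-positive cells.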

Mcl-1 = Mcl-1 (Homo sapiens, UniProt Q07820); assay: Yeast-surface display FACS binding to Mcl-1
Bfl-1 = biological target: T1, Bfl-1 (Homo sapiens, UniProt Q16548); assay: Yeast-surface display FACS binding to Bfl-1
T1 sequence (Q16548 1-151): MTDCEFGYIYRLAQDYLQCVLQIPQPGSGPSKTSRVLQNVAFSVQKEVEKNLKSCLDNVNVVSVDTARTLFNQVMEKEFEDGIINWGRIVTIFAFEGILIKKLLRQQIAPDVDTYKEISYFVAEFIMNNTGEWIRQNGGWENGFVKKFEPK

Mcl-1, sequence (Q07820 172-327): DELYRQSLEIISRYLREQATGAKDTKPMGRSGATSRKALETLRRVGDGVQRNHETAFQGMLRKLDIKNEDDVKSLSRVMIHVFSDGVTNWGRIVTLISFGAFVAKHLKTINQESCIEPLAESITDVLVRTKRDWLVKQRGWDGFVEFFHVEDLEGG

APKEKEVAETLRKIGEEINEALK- [dM1] was tested, and the “selectivity of Mcl-1 binders among Bcl-2 family paralogs (in words)” value ([1]; yeast-surface display) was “selective”.

With APYLEQVARTLLHIGMEINEALR- [dM6] the “binding to target Mcl-1 (in words)” value (Mcl-1) was “did not bind to their targets with high affinity” and the “binding to Bcl-2 family members (in words)” value ([1]; yeast-surface display FACS, Bfl-1, Mcl-1, Bcl-xL) was “not binding to any of the Bcl-2 family members we tested”.

In the case of -SYIDKIADLIDKVVEEINSKLE- [dF6], the “binding to target Bfl-1 (in words)” value (Bfl-1) was “did not bind to their targets with high affinity; also recorded: did not bind tightly to Bfl-1”.

In the case of “-QWVREIAAGLRRAADDVNAQVER [FS2, reference compound]”, the “selectivity for Bfl-1” value ([1]; Bfl-1 versus Mcl-1, Bcl-xL, yeast-surface display) was greater than 100 fold.

With APKEKEVARTLIKIGEEINEALK- [dM5] the “selectivity of Mcl-1 binders among Bcl-2 family paralogs (in words)” value ([1]; yeast-surface display) was “selective”.
